This is an account of results in ChEMBL document CHEMBL4725348, “Rational Design and Evaluation of 6-(Pyrimidin-2-ylamino)-3,4-dihydroquinoxalin-2(1H)-ones as Polypharmacological Inhibitors of BET and Kinases” (J Med Chem, 2020).

The target of experiment [1] is T1, Cyclin-dependent kinase 9 (Homo sapiens, UniProt P50750). In words: Inhibition of human CDK9 by mobility shift assay relative to control. In short, it runs like this: (§1)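 Recombinant CDK9 incubated with compound and CTD3 peptide substrate. Activity read by Caliper mobility-shift; Dinaciclib served as positive control. IC50 values are means of at least two independent experiments.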
T1 sequence (P50750 whole entry): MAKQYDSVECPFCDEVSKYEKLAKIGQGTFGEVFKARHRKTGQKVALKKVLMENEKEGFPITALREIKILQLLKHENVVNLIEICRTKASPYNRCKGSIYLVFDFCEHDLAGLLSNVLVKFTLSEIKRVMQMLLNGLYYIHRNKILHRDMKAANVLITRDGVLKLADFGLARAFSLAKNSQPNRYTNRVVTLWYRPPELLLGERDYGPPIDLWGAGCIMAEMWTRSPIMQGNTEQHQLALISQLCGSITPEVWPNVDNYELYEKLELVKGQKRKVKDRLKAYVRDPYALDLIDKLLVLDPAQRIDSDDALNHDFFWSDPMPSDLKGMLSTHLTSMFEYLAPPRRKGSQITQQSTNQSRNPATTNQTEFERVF

Experiment [2] concerns the target T2, Bromodomain-containing protein 4 (Homo sapiens, UniProt O60885). In words: Inhibition of His6-tagged BRD4 bromodomain 1 (unknown origin) expressed in Escherichia coli Bl21(DE3) cells at 10 uM incubated for 4 hrs by FP assay relative to control. In short, it runs like this:
(§2)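 Fluorescence polarization. Purified bromodomain (His6 tag removed with TEV, size-exclusion purified) equilibrated with fluorescent ligand. Compound or DMSO (2‰ final) then added and left 4 h at room temperature in the dark. Anisotropy read at ex 485/em 530 nm. IC50 values are means of at least two independent experiments; single-point inhibition tested at the listed concentration.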

Experiment [3] deals with T2, Bromodomain-containing protein 4. Nature of the experiment: Inhibition of His6-tagged BRD4 bromodomain 1 (unknown origin) expressed in Escherichia coli Bl21(DE3) cells incubated for 4 hrs by FP assay. The method, boiled down: as §2
For experiment [4] the target is unchanged. In words: Inhibition of His6-tagged BRD4 bromodomain 1 (unknown origin) expressed in Escherichia coli Bl21(DE3) cells at 1 uM incubated for 4 hrs by FP assay relative to control. The method, boiled down: as §2
Experiment [5] has as its target T1, Cyclin-dependent kinase 9. In words: Inhibition of human CDK9 at 1 uM by mobility shift assay relative to control. In short, it runs like this: as §1
In experiment [6] the target is T1, Cyclin-dependent kinase 9. Nature of the experiment: Inhibition of human CDK9 at 100 nM by mobility shift assay relative to control. In short, it runs like this: as §1
Experiment [7] deals with Cyclin-dependent kinase 6 (Homo sapiens) (UniProt Q00534). In words: Inhibition of CDK6 (unknown origin) at 1 uM relative to control.
Chain of Cyclin-dependent kinase 6 (Homo sapiens) (Q00534 whole entry): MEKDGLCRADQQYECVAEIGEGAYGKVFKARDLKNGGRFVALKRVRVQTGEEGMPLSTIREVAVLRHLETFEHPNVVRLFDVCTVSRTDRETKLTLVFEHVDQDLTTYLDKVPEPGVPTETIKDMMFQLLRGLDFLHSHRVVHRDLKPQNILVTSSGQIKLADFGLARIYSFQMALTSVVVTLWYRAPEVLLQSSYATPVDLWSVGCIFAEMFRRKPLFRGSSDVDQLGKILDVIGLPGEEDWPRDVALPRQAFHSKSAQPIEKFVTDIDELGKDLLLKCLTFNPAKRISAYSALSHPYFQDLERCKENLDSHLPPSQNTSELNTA
The target is the same in experiment [8]. In words: Inhibition of CDK6 (unknown origin) at 100 nM relative to control.
In experiment [9] the target is Phosphatidylinositol 4,5-bisphosphate 3-kinase catalytic subunit alpha isoform (Homo sapiens) (UniProt P42336). In words: Inhibition PI3Kalpha (unknown origin) at 1 uM relative to control.
Chain of Phosphatidylinositol 4,5-bisphosphate 3-kinase catalytic subunit alpha isoform (Homo sapiens) (P42336 whole entry, canonical isoform): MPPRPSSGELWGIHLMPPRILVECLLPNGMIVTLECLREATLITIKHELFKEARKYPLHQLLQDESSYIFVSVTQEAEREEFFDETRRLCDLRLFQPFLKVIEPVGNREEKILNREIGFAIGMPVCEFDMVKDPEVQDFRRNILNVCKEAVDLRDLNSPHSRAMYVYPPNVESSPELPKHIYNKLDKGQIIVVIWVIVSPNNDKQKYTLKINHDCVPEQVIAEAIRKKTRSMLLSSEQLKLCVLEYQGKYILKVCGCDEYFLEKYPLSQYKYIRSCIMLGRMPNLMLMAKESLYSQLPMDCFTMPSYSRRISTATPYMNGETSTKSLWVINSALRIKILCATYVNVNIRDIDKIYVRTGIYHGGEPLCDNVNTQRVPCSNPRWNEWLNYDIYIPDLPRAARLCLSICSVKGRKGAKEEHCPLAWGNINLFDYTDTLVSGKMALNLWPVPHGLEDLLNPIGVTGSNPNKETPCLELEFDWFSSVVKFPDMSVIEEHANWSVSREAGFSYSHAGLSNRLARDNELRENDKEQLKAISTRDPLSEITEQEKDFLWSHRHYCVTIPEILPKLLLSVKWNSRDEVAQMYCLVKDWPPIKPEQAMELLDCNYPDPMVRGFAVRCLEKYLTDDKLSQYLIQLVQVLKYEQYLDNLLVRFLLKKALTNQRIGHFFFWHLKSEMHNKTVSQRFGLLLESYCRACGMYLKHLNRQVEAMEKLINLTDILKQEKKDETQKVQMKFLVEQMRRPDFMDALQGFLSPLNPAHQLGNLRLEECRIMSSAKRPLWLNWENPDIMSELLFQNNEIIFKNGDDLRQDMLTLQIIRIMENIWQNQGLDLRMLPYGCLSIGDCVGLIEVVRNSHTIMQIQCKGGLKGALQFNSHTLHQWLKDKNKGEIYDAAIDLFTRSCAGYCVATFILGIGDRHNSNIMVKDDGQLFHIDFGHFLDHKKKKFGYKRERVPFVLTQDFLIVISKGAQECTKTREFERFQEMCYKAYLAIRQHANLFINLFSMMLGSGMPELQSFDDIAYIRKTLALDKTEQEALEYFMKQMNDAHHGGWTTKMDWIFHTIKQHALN
Experiment [10] shares this target. In words: Inhibition PI3Kalpha (unknown origin) at 100 nM relative to control.
Experiment [11] addresses T3, Aurora kinase A (Homo sapiens) (UniProt O14965).
T3 sequence (whole entry): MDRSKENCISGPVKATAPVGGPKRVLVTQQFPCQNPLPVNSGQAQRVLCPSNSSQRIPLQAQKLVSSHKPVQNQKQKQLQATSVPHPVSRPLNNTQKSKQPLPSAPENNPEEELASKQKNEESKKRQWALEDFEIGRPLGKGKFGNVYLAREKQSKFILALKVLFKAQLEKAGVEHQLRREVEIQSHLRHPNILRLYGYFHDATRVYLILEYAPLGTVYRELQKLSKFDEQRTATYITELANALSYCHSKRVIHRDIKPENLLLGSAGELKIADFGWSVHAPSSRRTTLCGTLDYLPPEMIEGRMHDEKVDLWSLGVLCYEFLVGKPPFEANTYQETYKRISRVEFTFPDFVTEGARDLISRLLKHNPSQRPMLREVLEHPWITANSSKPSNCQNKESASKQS
In words: Inhibition AuroraA (unknown origin) at 1 uM relative to control.

For experiment [12], the target named is T3, Aurora kinase A (Homo sapiens). Nature of the experiment: Inhibition AuroraA (unknown origin) at 100 nM relative to control.

Structures are written as SMILES.

One may read the IC50 as the concentration that inhibits the measured activity by half. Broadly, the inhibition is the drop in the measured response relative to a control, in per cent. With `CC(C)N1c2cc(Nc3nccc(-c4cccc(NC5CCCCC5)c4)n3)ccc2N(C)C(=O)[C@H]1C`, in [1], the IC50 is 169 nM. Also, the inhibition in experiment [2] was 13%.
On to `Cc1cc(F)ccc1-c1ccnc(Nc2ccc3c(c2)N(C(C)C)[C@H](C)C(=O)N3C)n1`, for which the 50% inhibitory concentration (IC50) is 156 nM in [3] and 578 nM in [1].
Turning to `CC(C)N1c2cc(Nc3ncc(F)c(-c4cncc5ccccc45)n3)ccc2N(C)C(=O)[C@H]1C`, the IC50 is 81.3 nM in [3] and 23.9 nM in experiment [1].
As for `CNc1cccc(-c2ccnc(Nc3ccc4c(c3)N(C(C)C)[C@H](C)C(=O)N4C)n2)c1`, the IC50 was determined as 173 nM in [3] and 22 nM in experiment [1].
On the same counts, the results for `Cc1cccc(-c2ccnc(Nc3ccc4c(c3)N(C(C)C)[C@H](C)C(=O)N4C)n2)c1` are 760 nM and 196 nM.
On the same counts, the results for `CC(C)Nc1cccc(-c2ccnc(Nc3ccc4c(c3)N(C(C)C)[C@H](C)C(=O)N4C)n2)c1` are 268 nM and 50.9 nM.
In the case of `CC(C)N1c2cc(Nc3nccc(-c4cccc5c4CCCN5)n3)ccc2N(C)C(=O)[C@H]1C`, the 50% inhibitory concentration (IC50) in experiment [3] was 27 nM; in [1] it was 67 nM.
`CC(C)N1c2cc(Nc3nccc(-c4cccc5cnccc45)n3)ccc2N(C)C(=O)[C@H]1C`: the results for the IC50 in [3] and in experiment [1] were 75.9 nM and 79.8 nM, respectively.
Turning to `COc1cccc(-c2ccnc(Nc3ccc4c(c3)N(C(C)C)[C@H](C)C(=O)N4C)n2)c1`, the 50% inhibitory concentration (IC50) in experiment [3] is 965 nM; in experiment [1] it was 126 nM.
As for `CC(C)N1c2cc(Nc3nccc(-c4cccc(N)c4)n3)ccc2N(C)C(=O)[C@H]1C`, the IC50 in experiment [3] was 120 nM; in experiment [1] it was 5.9 nM.
As to `CC(C)N1c2cc(Nc3nccc(-c4cccc5[nH]ccc45)n3)ccc2N(C)C(=O)[C@H]1C`, the IC50 in [3] came to 288 nM; in experiment [1], 13.8 nM.
Consider `Cc1noc(C)c1-c1cccc(Nc2nccc(-c3ccccc3)n2)c1`, for which the inhibition in experiment [4] worked out at 2.2%.
For `CC(C)N1c2cc(Nc3cccc(-c4ccccc4)c3)ccc2N(C)C(=O)[C@H]1C`, in experiment [3], 357 nM corresponded to half-maximal inhibition (IC50). Further, the inhibition in experiment [5] is 1.3%; in experiment [6], -6.1%; in experiment [7] it was 0.9%; in [8], 1.8%; in [9] it was 6.1%; in experiment [10], -4.8%. The figures for the inhibition in experiment [11] and in experiment [12] were -1.5% and -3.4%, respectively.
In the case of `CC(C)N1c2cc(Nc3nccc(-c4ccccc4)n3)ccc2N(C)C(=O)[C@H]1C`, half-maximal inhibition in experiment [3] (IC50) was put at 193 nM. The inhibition in experiment [5] is 102%; in experiment [6], 83.4%; in [7] it was 4.8%; in experiment [8], -0.8%; in [9] it was 22.9%; in [10] it was 0%. Moreover, the inhibition in experiment [12] was found to be 10.6%.
As for `CCNc1cccc(-c2ccnc(Nc3ccc4c(c3)N(C(C)C)[C@H](C)C(=O)N4C)n2)c1`, the half-maximal inhibitory concentration (IC50) in experiment [3] turned out to be 319 nM; in [1], 37.8 nM.
With `CC(C)N1c2cc(Nc3nccc(-c4cccc(Nc5ccccc5)c4)n3)ccc2N(C)C(=O)[C@H]1C`, the inhibition in [5] was determined as 47.8%; in experiment [6], 8.8%.
In the case of `CC(C)N1c2cc(Nc3nccc(-c4cccc5nn(C)cc45)n3)ccc2N(C)C(=O)[C@H]1C`, the concentration for half-maximal inhibition (IC50) in experiment [3] came to 168 nM; in experiment [1], 110 nM.
In experiment [3], `COc1ccccc1-c1cccc(Nc2ccc3c(c2)N(C(C)C)[C@H](C)C(=O)N3C)c1` yielded a concentration for half-maximal inhibition (IC50) of 820 nM. Besides, the inhibition in experiment [5] was 3.8%; in experiment [6], -3%; in [7], -0.1%; in [8], -1.4%; in experiment [9] it was 3%; in experiment [10], -2.6%. The inhibition in [11] was -0.8%; in [12], 1.1%.
For `Cc1cnc(Nc2ccc3c(c2)N(C(C)C)[C@H](C)C(=O)N3C)nc1-c1cncc2ccccc12`, the half-maximal inhibitory concentration (IC50) stood at 19.1 nM in experiment [3] and 100 nM in experiment [1].
Regarding `CC(C)N1c2cc(Nc3ncc(Cl)c(-c4cncc5ccccc45)n3)ccc2N(C)C(=O)[C@H]1C`, the results for the IC50 in [3] and in [1] were 58.1 nM and 23 nM, respectively.
For the compound `Cc1noc(C)c1-c1cccc(Nc2nccc(-c3ccncc3)n2)c1`, the inhibition in [4] stood at 37.7%.
With `CC(C)N1c2cc(Nc3nccc(-c4cccc5ncccc45)n3)ccc2N(C)C(=O)[C@H]1C`, the IC50 turned out to be 15.2 nM in [3] and 81.6 nM in experiment [1].
With `CC(C)N1c2cc(Nc3nccc(-c4ccccc4N)n3)ccc2N(C)C(=O)[C@H]1C`, the IC50 came out at 251 nM in experiment [3] and 39.2 nM in experiment [1].
As for `CC(C)N1c2cc(Nc3nccc(-c4ccncc4)n3)ccc2N(C)C(=O)[C@H]1C`, the IC50 in experiment [3] came to 83 nM. In addition, the inhibition in [5] stood at 98%; in experiment [6], 94.5%; in experiment [7], 7.7%; in experiment [8], 0.2%; in experiment [9], 82.4%; in experiment [10], 37.5%. In addition, the inhibition in [11] is 43.7%; in [12], 4%.
On to `Cc1ccccc1-c1ccnc(Nc2ccc3c(c2)N(C(C)C)[C@H](C)C(=O)N3C)n1`, for which, in experiment [3], the IC50 turned out to be 271 nM. Also, the inhibition in experiment [5] worked out at 1%; in experiment [6], 1.5%.
Take `CC(C)N1c2cc(Nc3nccc(-c4c[nH]c5ccccc45)n3)ccc2N(C)C(=O)[C@H]1C`: in experiment [3], the IC50 was found to be 329 nM. In addition, the inhibition in [5] is 58.6%; in experiment [6], 7.6%.
In the case of `CC(C)N1c2cc(Nc3nccc(-c4ccc(N)cc4)n3)ccc2N(C)C(=O)[C@H]1C`, the IC50 was 480 nM in experiment [3] and 48.9 nM in [1].
The matching figures for `Cc1c(N)cccc1-c1ccnc(Nc2ccc3c(c2)N(C(C)C)[C@H](C)C(=O)N3C)n1`: 115 nM and 183 nM.
Take `CC(C)N1c2cc(Nc3cccc(-c4ccncc4)c3)ccc2N(C)C(=O)[C@H]1C`: in [3], the half-inhibitory concentration (IC50) was found to be 77.3 nM. For the same compound, the inhibition in [5] is 0.7%; in [6], 2.2%; in experiment [7] it was 0.7%; in [8] it was 2.7%; in [9] it was -1%; in experiment [10] it was -4.1%. The results for the inhibition in experiment [11] and in [12] were 14.2% and -6.1%, respectively.
For `Cc1ccc(-c2ccnc(Nc3ccc4c(c3)N(C(C)C)[C@H](C)C(=O)N4C)n2)cc1`, the half-maximal inhibitory concentration (IC50) was determined as 5850 nM in experiment [3] and 488 nM in experiment [1].
In the case of `CC(C)N1c2cc(Nc3nccc(-c4cccc(C#N)c4)n3)ccc2N(C)C(=O)[C@H]1C`, in experiment [3], the IC50 was determined as 161 nM. Moreover, the inhibition is 71.8% in experiment [5]; 25.2% in [6]; 2.8% in [7]; -0.8% in experiment [8]; 63.1% in experiment [9]; 14.1% in experiment [10]. Besides, the inhibition is 54.4% in experiment [11] and 8.7% in experiment [12].
For `Cc1ccc(N)cc1-c1ccnc(Nc2ccc3c(c2)N(C(C)C)[C@H](C)C(=O)N3C)n1`, the figures for the IC50 in experiment [3] and in experiment [1] were 236 nM and 151 nM, respectively.
The matching figures for `COc1cc(F)ccc1-c1ccnc(Nc2ccc3c(c2)N(C(C)C)[C@H](C)C(=O)N3C)n1`: 497 nM and 46.9 nM.
With `COc1ccc(-c2ccnc(Nc3ccc4c(c3)N(C(C)C)[C@H](C)C(=O)N4C)n2)cc1`, the IC50 was found to be 535 nM in [3] and 31.7 nM in [1].
The compound `COc1ccccc1-c1ccnc(Nc2ccc3c(c2)N(C(C)C)[C@H](C)C(=O)N3C)n1` came in with a concentration for half-maximal inhibition (IC50) in experiment [3] of 477 nM. Besides, the inhibition in [5] is 104%; in experiment [6], 67.9%; in [7], 8.1%; in experiment [8], 2.3%; in experiment [9], 0.1%; in experiment [10], -2.1%. Further, the inhibition in [11] is 86.8%; in experiment [12] it was 37.4%.
Regarding `CC(C)N1c2cc(Nc3nccc(-c4ccnc5ccccc45)n3)ccc2N(C)C(=O)[C@H]1C`, the IC50 in [3] was 25.3 nM; in experiment [1], 19.8 nM.
Take `CC(C)N1c2cc(Nc3cccc(-c4cccc(C#N)c4)c3)ccc2N(C)C(=O)[C@H]1C`: in experiment [3], the IC50 was determined as 666 nM. The inhibition is -4.1% in experiment [5]; 2% in [6]; -3.3% in [7]; 2.3% in [8]; 5.2% in experiment [9]; -0.1% in experiment [10]. In addition, the inhibition in [11] was -1.8%; in experiment [12], -3%.
